High-throughput results (PubChem)
An excerpt weighted towards active compounds, which were near 4.8% of everything screened.
PTK2B oligo ant: blocks oligomerization of human Pyk2 in cells; Q293 cells, Pyk2 FERM NanoBiT luminescence; active compounds read low; actives 0.83% (n = 99,000); z-score (the deposit names both 25 µM and 10 µM);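 active = Z-score of -3 or lower, scaled per plate to the spread of control and sample wells; inactive = z-score above -3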;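 note: negative z-score means lost luminescence so less FERM oligomerization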
ERb SRC1 inh: blocks coactivator binding to human estrogen receptor beta | Q92731 | inhibition, % at 25.6 µM | actives 1.3% (n = 86,000) | TR-FRET ER-beta LBD / SRC1-Cy5 peptide binding; receptor agonist-loaded with 1 µM estradiol;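 active = compounds whose percent inhibition of the receptor-coactivator binding signal exceeds about 50% in the single-dose screen, limit read from the data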;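 note: 0% = receptor plus peptide wells without compound and 100% = peptide-only wells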
Target sequence (Q92731 whole entry, looked up, the tested form may be a part): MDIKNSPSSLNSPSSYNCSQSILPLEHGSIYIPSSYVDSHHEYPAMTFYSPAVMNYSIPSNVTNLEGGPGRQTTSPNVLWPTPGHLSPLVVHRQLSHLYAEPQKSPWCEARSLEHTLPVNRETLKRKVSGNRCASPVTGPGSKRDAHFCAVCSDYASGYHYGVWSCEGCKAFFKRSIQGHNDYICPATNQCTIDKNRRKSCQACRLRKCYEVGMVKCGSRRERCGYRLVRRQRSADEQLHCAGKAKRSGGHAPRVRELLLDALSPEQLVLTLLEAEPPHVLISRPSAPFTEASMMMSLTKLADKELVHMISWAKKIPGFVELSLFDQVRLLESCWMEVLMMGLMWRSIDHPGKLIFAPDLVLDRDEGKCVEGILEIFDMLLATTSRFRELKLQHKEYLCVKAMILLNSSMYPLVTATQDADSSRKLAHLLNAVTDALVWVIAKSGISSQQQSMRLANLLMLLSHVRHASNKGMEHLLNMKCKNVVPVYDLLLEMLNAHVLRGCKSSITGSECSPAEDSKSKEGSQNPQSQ
RORA act: RORA (human) activation. CHO-K1 Gal4-RORA LBD luciferase reporter, luminescence; percent increase over mock-subtracted basal signal. actives 1.5% (n = 65,000). P35398. activation, % at 10 µM;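 active = activation above the mean of all tested compounds plus 3 SD, cut at about 49% in these data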;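 note: 0% = DMSO-treated RORA cells and 100% = added signal equal to DMSO minus mock-transfected cells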
ERa coact inh: blocks coactivator binding to human estrogen receptor alpha; P03372; TR-FRET ER-alpha LBD / SRC-1 peptide, estradiol-bound; actives 1.7% (n = 86,000); inhibition, % at 25.6 µM; in the data active = inhibition above about 50%;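 note: 0% = receptor plus peptide control and 100% = peptide only without receptor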
SF1 activator: activators of human nuclear receptor SF-1. actives 1.9% (n = 65,000). CHO-K1 Gal4-SF-1 LBD luciferase reporter; % increase over DMSO SF-1-specific signal. activation, % at 10 µM. Q13285;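 active = activation above the mean activation of all tested compounds plus 3 SD, cut at about 50% in these data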
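Test system: CHO-K1 cells co-transfected with Gal4 DBD–human SF-1 LBD, 5xGal4 luciferase reporter. Quantity: 4,000 cells per well. Compound: 10 µM only. Incubation: compound added 1 h post-seeding, 20 h exposure at 37 °C, 5% CO2. Detection: SteadyLite luciferase luminescence. Replication: one test per compound.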
ERa SRC1 pot: ER-alpha (human) coactivator binding potentiation; P03372; coactivator binding (% of control), % at 25.6 µM; TR-FRET ERalpha-LBD/SRC-Cy5 coactivator binding, 2 h; 100 = basal binding, no effect; actives 1.3% (n = 86,000); AID 639; in the data active = activity above about 200%;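 note: binding measured in presence of low estradiol as agonist stimulus; 0% = peptide alone without receptor and 100% = receptor with peptide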
An asterisk follows results filed as active; . = no result shown; [ ] = remark or other dose.

SMILES | PTK2B oligo ant | ERb SRC1 inh | RORA act | ERa coact inh | SF1 activator | ERa SRC1 pot
Cc1cccc2cc(C(c3nnnn3CC3CCCO3)N3CCc4ccccc4C3)c(=O)[nH]c12 (configuration not stated) | . | -13 | 22 | 2 | -9 | 102
CC(C)Nc1ncnc2c1cnn2-c1ccccc1 | . | -2 | 30 | 1 | 15 | 120
Oc1ccc(Nc2nc3ccccc3nc2Nc2ccc(O)cc2)cc1 | -4.4* | 83*[fluorescence artefact?] | . | 73*[fluorescence artefact?] | . | 14
O=C(NC1CCCC1)c1sc(=S)n2c1[nH]c(=O)c1ccccc12 | -3.1* | 10 | -22 | 8 | 4 | 96
COC(=O)Cn1nnc(-c2cccc(OC)c2)n1 | -0.36 | -19 | -1 | -7 | -3 | 99
O=C1c2cccc3cccc(c23)C(=O)N1c1ccc2ncccc2c1 | -1.1 | 23 | . | 71*[fluorescence artefact?] | . | 172
COCCN(Cc1cc2ccc(C)cc2n2nnnc12)Cc1nnnn1C(C)(C)C | 0.36 | -23 | . | -19 | . | 102
C=CCSc1n[nH]c(-c2ccc(OCCC)cc2)n1 | -1.7 | -31 | 62* | -30 | 55* | 106
O=C(CSc1ncccc1-c1nc2ccccc2[nH]1)N1CCN(c2ccccc2F)CC1 | -0.25 | 4 | 13 | -9 | -20 | 223*
COC(=O)/C(=C\Nc1ccc(Cl)cc1Cl)NC(=O)c1ccc(Cl)cc1Cl | -0.69 | 46 | . | 74*[fluorescence artefact?] | . | 52
CCN(CC)c1ncn(Cc2c(Cl)cccc2Cl)c2ncnc1-2 | -1.1 | -5 | . | -11 | . | 84
COc1ccc(NC(=O)COC(=O)[C@@H]2CCCN2C(=O)c2cccs2)cc1 | 1.7 | . | . | . | . | .
O=C(NC1CCCC1)C1CCCN1C(=O)Nc1ccc(Cl)cc1 (configuration not stated) | 1 | -5 | -17 | -3 | 6 | 112
CCc1nnc(NC(=O)CSc2nnc(COc3cccc(C)c3)o2)s1 | 0.47 | 10 | -2 | 2 | 8 | 92
COc1cccc(C2=NOC(C(=O)N3CCOCC3)C2)c1 (configuration not stated) | 0.18 | -10 | 20 | -2 | 57* | 97
COc1ccc(S(=O)(=O)N2CCOCC2)cc1C(=O)Nc1cc(C)on1 | 0.09 | 2 | -4 | -6 | 1 | 120
Cc1cccc(Cn2c(C(C)(C)C)cc3cccnc32)c1 | 0.52 | . | . | . | . | .
O=C(NCC(=O)N(Cc1cccs1)C(C(=O)NC1CCCC1)c1ccncc1)c1ccco1 (configuration not stated) | -0.12 | 9 | -16 | 99*[fluorescence artefact?] | -11 | 75
Cc1cc(NC(=O)CSc2nc3sc(C)c(C)c3c(=O)n2C2CCCC2)no1 | 0.29 | 5 | . | 4 | . | 116
CCC(=O)N1CCN(c2ccc(NC(=O)c3cc4ccccc4o3)cc2Cl)CC1 | -3.1* | -5 | -25 | -8 | -9 | 116
N=c1c(C(=O)NC2CCCCC2)cc2c(=O)n3ccccc3nc2n1CCN1CCOCC1 | . | 11 | 20 | 1 | -9 | 85
Cc1nn(C(CC(=O)O)C(=O)O)c(C)c1Br (configuration not stated) | -0.21 | -8 | . | -3 | . | 109
Cc1cc2cc(C(c3nnnn3Cc3ccco3)N3CCCCC3)c(=O)[nH]c2cc1C (configuration not stated) | 0.17 | 11 | . | 3 | . | 176
Cc1ccc(Cl)cc1NC(=O)Cn1cc2c(n1)CCCC2 | . | -11 | -22 | -10 | -14 | 124
Cc1cc(NC(=O)CSc2nc3c(c(=O)n2CCc2ccccc2)SC(C)C3)no1 (configuration not stated) | . | 10 | -12 | 79* | -10 | 105
SMILES | PTK2B oligo ant | ERb SRC1 inh | RORA act | ERa coact inh | SF1 activator | ERa SRC1 pot
N#CCCn1cc(/C=N/O)c(-c2ccc(Cl)cc2)n1 | -3.5* | -2 | . | 1 | . | 102
O=C1CSC2=NCN(c3ccc4c(c3)OCO4)CN12 | -0.24 | 3 | -8 | 4 | -5 | 124
NNc1ncnc2c1cnn2-c1ccccc1 | -0.74 | 3 | . | 10 | . | 88
COc1ccc(Cl)c(NCCC(=O)O)c1 | 0.7 | -20 | 0 | -18 | 4 | 97
O=C(N1CCOCC1)N1CCN(Cc2ccccc2)CC1 | 0.91 | -6 | -3 | -5 | -1 | 545*[fluorescence artefact?]
COc1ccc(C)cc1NC(=O)c1cnc2n(c1=O)CCS2 | -0.24 | -34 | 9 | -17 | 29 | 95
O=C(Nc1cccc(Cl)c1)N1CCN(Cc2ccccc2)CC1 | . | -5 | 73* | 43 | 85* | 116
COc1cc(-c2nc(-c3ccccc3)c(-c3cccs3)[nH]2)cc(OC)c1OC | -3* | -5 | . | 18 | . | 252*
CC(=O)Nc1cccc(NC(=O)c2oc3ccccc3c2C)c1 | . | 3 | 48 | 1 | 51* | 102
Cc1ccnc(NC2(C(F)(F)F)N=C(c3ccccc3)NC2=O)c1 (configuration not stated) | 0.1 | . | . | . | . | .
COc1ccccc1CN(Cc1cc2cc(C)cc(C)c2[nH]c1=O)Cc1nnnn1CC1CCCO1 (configuration not stated) | 0.65 | 0 | 54* | 3 | 49 | 122
CCCCn1nc(NC(=O)c2cccs2)c2cc3cc(OC)ccc3nc21 | -3* | -5 | 18 | -8 | 16 | 114
C=CCn1c(=O)c2ccccc2n2c(SCc3c(C(=O)OCC)oc4ccccc34)nnc12 | -1.2 | -6 | 11 | -2 | -1 | 100
COc1cccc(C(=O)Nc2cccc(-c3nnc(-c4ccccc4)o3)c2)c1 | . | 12 | 13 | 17 | 92* | 112
CC1CCN(c2nc3c(c(=O)[nH]c(=O)n3C)n2Cc2ccccc2Cl)CC1 | . | 3 | 18 | -1 | 9 | 82
Cc1ccc2cc3cc(C(=O)NCc4ccco4)oc3nc2c1 | -0.1 | 37 | -4 | 53*[fluorescence artefact?] | -4 | 140
c1ccc(-n2nc3c(ccc4cnnc43)[nH]2)cc1 | -1.8 | 4 | 55* | 18 | 36 | 99
CCN(CC)S(=O)(=O)c1cccc2cc(C(=O)O)c(O)cc12 | -0.83 | 3 | -20 | -8 | -3 | 99
Cc1onc(-c2ccccc2Cl)c1C(=O)NCc1cccnc1 | 0.25 | 2 | 9 | 52* | -1 | 102
Oc1ccc(C2Nc3cccc4cccc(c34)N2)c(O)c1 | -0.82 | 36 | . | 28 | . | 30
Cc1cccc(-n2nnnc2SCc2csc(-c3ccccc3)n2)c1 | -1.8 | -5 | 8 | -11 | 4 | 103
Cn1c(C(C#N)C(=O)c2ccco2)nc2ccccc21 (configuration not stated) | 0.2 | -2 | 67* | -4 | 59* | 115
COc1cc(-c2nc(-c3ccc4c(c3)-c3ccccc3S4(=O)=O)c(-c3ccccc3)[nH]2)cc(OC)c1OC | -3* | 3 | . | 6 | . | 130
COc1ccc(C(=O)Nc2ccc(Cl)cc2C(=O)NCc2ccco2)cc1 | -2.9 | 10 | . | 3 | . | 131
O=C(Cc1ccccc1F)Nc1nc(-c2cccs2)cs1 | -1.3 | 3 | 10 | 4 | 46 | 128
CC(C)c1ccc(NC(=O)Cn2cccc2C2=NC(c3ccccc3)CO2)cc1 (configuration not stated) | -3 | . | . | . | . | .
